HCT116 bCat-KO = beta-catenin-lacking colon tumor cell growth suppression. HCT116 beta-catenin knockout viability, CellTiter-Glo, 60 h; stronger effect = lower value. viability, % at 10 µM. 140,000 tested, 1.5% active. AID 818;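 active = viability at or under a set limit, the compound median less 4 SD, cut at about 6% in these data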;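 also: 0% = Hyamine 1622 control at 20 µM and 100% = untreated cell control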
L major viab = inhibitors of Leishmania major promastigote growth. inhibition, % at 10 µM. Leishmania major promastigotes, resazurin fluorescence viability. 200,000 tested, 9% active; in the data active = inhibition above about 50%;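 also: promastigotes grown with compound for 44 hours at 28 °C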
Autophagy HCS = modulators of autophagy; MEF GFP-LC3 puncta imaging; test concentration mostly 10 µM; calls only at 10 µM (by protocol); 190,000 tested, 0.98% active; AID 463193;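 active = percentage of spot-positive cells more than 3 SD above its plate mean, without a fluorescence outlier flag or 80% toxicity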;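 also: spot-positive cell cutoff set from DMSO-treated cells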
Dynein cargo inh = blocks dynein driven cargo transport along microtubules. 3617.4 mouse cells, GR-EGFP nuclear translocation imaging; test concentration mostly 20 µM; stimulated with dexamethasone, 1 µM; stronger effect = lower value. z-score, hits read low. 220,000 tested, 0.47% active;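 active = plate z-score of nuclear minus cytoplasmic receptor signal below a set negative limit, without overly bright fluorescence or cell loss, cut at about -3.5 in these data, passing the limit was not always enough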;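 also: z-score of nuclear minus cytoplasmic ring GR-EGFP intensity difference per well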
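Buffer or medium – tet-free medium with charcoal-stripped serum · Signal – automated 10x imaging of fixed Hoechst-stained cells · Also added – dexamethasone agonist, 1.0 µM final, for 30 min · Incubation – induction 48 h, compound 1 h, agonist 30 min · Read-out – GR-EGFP nuclear translocation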
HCT116 PTEN-null = growth suppressors of cells with PTEN tumor suppressor deletion. HCT116 PTEN-null viability, CellTiter-Glo, 60 h; stronger effect = lower value. viability, % at 10 µM. 140,000 tested, 1.2% active. AID 827;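 active = viability at or below a set limit, 4 SD under the median of all tested compounds, cut at about 3.7% in these data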;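 also: PTEN knockout HCT116 line with beta catenin targeted HCT116 as companion control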
Starred values were filed as active, the others as inactive; i = inactive; nt = not tested or not shown; + = active, no number. Only some compounds are listed: those with a hit (about 9.2% of all), similar ones and a draw of the others.

SMILES | HCT116 bCat-KO | L major viab | Autophagy HCS | Dynein cargo inh | HCT116 PTEN-null
O=C(NC(c1ccc(Cl)cc1)c1c(O)ccc2ccccc12)c1ccccc1 (centres undefined) | 1.1* | 99* | i | -0.27 | 0.6*
Cc1ccccc1CSc1n[nH]c(NS(=O)(=O)c2ccccc2)n1 | 88 | -1 | i | -0.092 | 86
CC(=O)N1c2ccccc2N2C(c3c(C)c(C)cc(C)c3C)=NON12 | nt | 16 | i | 0.49 | nt
COc1ccccc1C(=O)Nc1cc(Cl)ccc1O | 83 | 13 | i | 0.83 | 75
CN1C(=O)C2C(c3ccc(N(C)C)cc3)NN(Cc3ccccc3)C2C1=O (centres undefined) | nt | 17 | i | -0.15 | nt
CCN(CC)S(=O)(=O)c1ccc(C(=O)Nc2ccc(Cc3ccncc3)cc2)cc1 | nt | 99* | i | -0.85 | nt
CC(Oc1ccc(C#N)cc1)C(=O)c1ccc(F)c(F)c1 (centres undefined) | nt | -3 | i | -0.33 | nt
COc1cc2c(O)c3c(c(-c4ccc5c(c4)OCO5)c2cc1OC)C(=O)OC3 | 2.5* | 2 | + | 2 | 2.6*
COc1ccccc1N(C)S(=O)(=O)c1ccc(C(=O)OCC(N)=O)cc1 | nt | 24 | i | 0.35 | nt
CN(CC(=O)Nc1ccc(S(=O)(=O)N2CCCC2)cc1)CC(=O)Nc1ccc(F)c(F)c1F | nt | 9 | i | 0.35 | nt
COc1ccc(-c2ccc(C(c3c(C)[nH][nH]c3=O)c3c(C)[nH][nH]c3=O)o2)c([N+](=O)[O-])c1 | nt | 61* | i | 0.68 | nt
O=C(NNC(=S)Nc1ccccc1)C1CCCCC1 | nt | -2 | i | -0.14 | nt
O=C(CN(C(=O)c1ccccc1Cl)C1CCCCC1)Nc1ccc(Cl)c([N+](=O)[O-])c1 | 44 | 80* | i | -0.52 | 25
Cc1cccc(Nc2c([N+](=O)[O-])cc(C(=O)N3CC(=O)Nc4ccccc43)cc2[N+](=O)[O-])c1 | nt | 82* | i | -0.72 | nt
CC(C)COP(=O)(OCC(C)C)C(Nc1ccccc1)c1ccc(F)cc1 (centres undefined) | 53 | 93* | i | 0.49 | 57
COc1cc(NC(=O)c2cc(Cl)ccc2Cl)ccc1-c1cc2ccccc2oc1=O | 70 | -5 | + | -0.74 | 79
CC(C)N(C)CCOC(=O)/C=C/c1ccccc1 | 96 | 4 | i | 0.3 | 102
COc1cc(OC)cc(C(=O)N[C@H](C(=O)NCc2cccs2)C(C)C)c1 | nt | 10 | i | -0.1 | nt
COCCNC(=O)COc1cccc2c1OC(C)(C)C2 | nt | -10 | i | -0.77 | nt
Cn1c(SCc2ccccn2)nc2c1c(=O)[nH]c(=O)n2C | nt | nt | nt | -0.012 | nt
O=C(CNC(=O)c1cccc(OC(F)F)c1)OCc1cc(=O)n2cc(Br)ccc2n1 | 89 | -4 | i | 0.45 | 88
Cc1ccc(-c2nnn(CC(=O)N(c3cccc(F)c3)C(C(=O)NC(C)(C)C)c3ccco3)n2)o1 (centres undefined) | nt | -3 | i | 0.33 | nt
CN1CCN(C(c2ccccc2)c2nnnn2Cc2ccccc2)CC1 (centres undefined) | 98 | -2 | i | -0.4 | 92
CSCCC(NC(=O)c1ccc(Br)cc1)C(=O)O (centres undefined) | nt | 80* | i | 0.1 | nt
Cc1ccc(S(=O)(=O)N2CCOCC2)cc1C(=O)Nc1ccc2c(c1)CCC2 | 85 | 52* | i | 0.2 | 84
SMILES | HCT116 bCat-KO | L major viab | Autophagy HCS | Dynein cargo inh | HCT116 PTEN-null
CC(=O)c1ccc(NC(=S)N(C)C2CCN(C)CC2)cc1 | 97 | 32 | i | 1.5 | 96
COC(=O)C1Cc2c([nH]c3ccccc23)C(C)N1 (centres undefined) | 97 | -2 | i | -0.28 | 100
COc1ccc(S(=O)(=O)Nc2cc(OC)c(NC(=O)c3ccco3)cc2OC)cc1 | 93 | 14 | i | 0.025 | 91
Cc1ccc2[nH]c(=O)c(CN(CC3CCCO3)C(=S)NCc3ccco3)cc2c1 (centres undefined) | 85 | 57* | i | -0.022 | 86
Cn1c(Oc2ccccc2NCc2cc(Br)ccc2O)cc(=O)n(C)c1=O | 89 | 99* | i | -0.22 | 93
C/C(=N\Nc1ccc(S(N)(=O)=O)cc1[N+](=O)[O-])c1ccco1 | nt | nt | nt | 1 | nt
NC(=O)C1CCN(C2=C(Cl)C(=O)c3ccccc3C2=O)CC1 | 5.7* | 99* | i | -2.9 | 20
CCOC(=O)c1cc2c(=O)n3cccc(C)c3nc2n(Cc2ccco2)c1=NC(=O)c1ccccc1 | 35 | 27 | i | 0.44 | 57
COc1ccc2c(c1)c(C(=O)N/N=C/c1cccc(Br)c1)c(C)n2C | nt | nt | nt | -0.059 | nt
c1ccc2c(c1)OCC(CNc1ncnc3sccc13)O2 (centres undefined) | 16 | 39 | i | 0.66 | 18
CC(=O)N(C)c1ccc(C(O)(C(F)(F)F)C(F)(F)F)cc1 | nt | 99* | i | 0.15 | nt
CCCCCCCCNc1ncnc2ccccc12 | 8 | 77* | i | -0.56 | 10
CCN(CC)S(=O)(=O)c1ccc(N2CCN(S(=O)(=O)c3ccc4c(c3)OCCO4)CC2)nc1 | 56 | 79* | i | -0.55 | 67
CCSc1nnc(-c2ccc(C)cc2)c2ccccc12 | 74 | 14 | i | 0.11 | 73
COc1ccc(NS(=O)(=O)c2cc(NC(=O)CNC(=O)c3cccc(OC)c3)ccc2C)cc1 | 77 | 61* | i | -1 | 72
COCC(=O)Nc1nc(-c2ccc([N+](=O)[O-])cc2)cs1 | nt | -7 | i | -0.63 | nt
Cc1ccc(C(=O)N/C(=C/c2ccc(-c3cccc([N+](=O)[O-])c3)o2)C(=O)NC(C)C)cc1 | 84 | 2 | i | -0.29 | 77
CCOC(=O)c1[nH]n(-c2ccc(Cl)cc2)c(=O)c1C | 98 | 52* | i | -0.18 | 95
Cc1ccc(SCCNC(=O)c2ccc(C)c(S(=O)(=O)Nc3cccc(C)c3)c2)cc1 | 40 | 78* | i | 2.1 | 30
Cc1cccc(NC(=S)NC2CC3CCC(C2)N3Cc2ccco2)c1C (centres undefined) | 52 | 90* | i | 0.44 | 72
COCCn1c(-c2ccccc2)nc2oc3cc(OC)ccc3c(=O)c2c1=O | 97 | 22 | i | -1.1 | 98
CCOC(=O)c1ccc(NC(=O)COc2ccc(CNC3CCCCC3)cc2OC)cc1 | nt | 94* | i | -0.25 | nt
CC(C)(C)NC(=O)CSc1nc2ccc(Nc3nc(N4CCOCC4)nc(N4CCOCC4)n3)cc2s1 | nt | 77* | i | -0.41 | nt
CC1CCN(CCCCOc2ccc(Br)cc2)CC1 | 85 | 99* | i | -0.26 | 83
COc1c(Cl)cc(Cl)cc1C(=O)Nc1ccc(NC(C)=O)cc1 | nt | 60* | i | -0.21 | nt
SMILES | HCT116 bCat-KO | L major viab | Autophagy HCS | Dynein cargo inh | HCT116 PTEN-null
COc1ccc(CC2(C)OC(c3ccc(Cl)cc3)=NN2C(C)=O)cc1 (centres undefined) | 73 | 54* | i | 0.38 | 72
COCCNC(=O)CSc1ccc(Cl)cc1 | nt | -2 | i | -0.69 | nt
O=C(CN1C(=O)COc2ccccc21)NCc1ccc(C(=O)O)cc1 | 107 | -6 | i | -0.085 | 97
Cc1ccc(C(C)C)c(OCc2ccc(C(=O)N/N=C/c3ccc(O)cc3O)cc2)c1 | 7 | 100* | i | 0.19 | 11
O=C(COC(=O)c1cc(=O)c2ccccc2o1)Nc1ccc2ccccc2c1 | 98 | -5 | i | 2 | 90
Cc1ccc(Nc2nc(Oc3ccc(=O)[nH]n3)nc(N(C)C)n2)cc1 | 72 | 3 | + | -0.86 | 70
Cc1cc(OCCOCCN(C)C)ccc1Cl | 97 | 89* | i | 0.58 | 96

Bioassay records (PubChem BioAssay)
